The list is not random: actives were taken first. Their share in the collection is about 5.6%.
UPR CHOP act – apoptotic UPR (CHOP) activation. AID 449763. CHO-CHOP luciferase reporter, luminescence; percent of tunicamycin response over DMSO baseline. actives 0.34% (n = 330,000). activation, % at 10 µM;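 active = at 10 µM dose, activation of 40% or more, normalized to positive control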;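 also: 100% = tunicamycin at 10 µg/mL and 0% = DMSO alone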
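Test system: CHO CHOP reporter cells. Input: 500 CHO-CHOP cells per well. Medium: F12 with 10% FBS. Technique: luciferase luminescence. Measure: percent activation relative to tunicamycin control. Dosing: 10 µM compound, 0.5% DMSO. Timing: 16-18 h cell attachment, then 6 h compound exposure, 37 °C.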
GRIN3A LBD mod – NR3A (human) ligand-binding domain modulation; NR3A LBD differential scanning fluorimetry, Tm shift; 0% = protein alone, 100% = glycine-bound protein; Tm shift relative to glycine control, % at 25 µM; actives 2.5% (n = 340,000); AID 1259313;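 active = melting temperature shift of at least 10% of the positive control shift, at one fixed dose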
aDG glyco up – increases alpha dystroglycan glycosylation; actives 0.22% (n = 360,000); activation, % at 10 µM; Pro5-aDG cells, alpha-DG glycosylation AlphaScreen (IIH6); 0% Pro5, 100% B10-LARGE cell signal; AID 624168;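 active = activation of at least 8% versus controls, or a plate z-score of at least 8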;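 also: Pro5 are CHO cells carrying HIG-tagged alpha-DG that lacks glycosylation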
UPR XBP1 act – adaptive UPR (XBP1) activation. activation, % at 20 µM. actives 0.33% (n = 330,000). CHO-XBP1 luciferase reporter, IRE1-XBP1 UPR activation, luminescence; percent of tunicamycin response, DMSO as zero;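 active = versus positive control, 20 µM dose yields 30% or more activation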;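 also: 100% = tunicamycin at 10 µg/mL and 0% = DMSO only wells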
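Material: CHO-XBP1 cells stably carrying IRE1-XBP1-driven luciferase reporter | Medium: F12 with 10% serum | Compound dosing: 20 µM single concentration, DMSO 1% | Incubation: Overnight seeding at 37 °C, 6 h compound treatment at 37 °C | Detection: Steady-Glo luminescence read | Read-out basis: % activation of reporter signal versus tunicamycin and DMSO controls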
CHOP inh – CHOP inhibition in unfolded protein response; CHO-K1 CHOP-promoter luciferase, tunicamycin-induced, 15-18 h; inhibition, % at 10 µM; actives 3.8% (n = 220,000); AID 2732;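 active = compounds that reduced the stress-induced luciferase reporter signal by more than about 70% of percent inhibition, limit read from the data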;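 also: 0% = tunicamycin plus vehicle and 100% = wells without tunicamycin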
MPTP inh – permeability transition pore inhibition; isolated mouse mitochondria, Ca2+ swelling absorbance, 30 min; inhibition, % at 10 µM; actives 1.4% (n = 360,000); AID 602449;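 active = inhibition of 50% or more, scaled per plate between neutral and stimulator controls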;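 also: 0% = DMSO wells given calcium and 100% = 1 mM EGTA wells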
aDG glyco conf – confirmation of alpha dystroglycan glycosylation activators. Pro5-aDG cells, alpha-DG glycosylation, IIH6 AlphaLISA; scaled to LARGE-overexpressing B10 cells as 100%. actives 17% (n = 600). shares compounds with aDG glyco up. activation, % at 10 µM (by protocol);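 active = activation of at least 7% in one or more replicates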;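 also: cells exposed to compound for two days before detection; 0% = DMSO-treated Pro5 cells and 100% = DMSO-treated B10-LARGE cells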
Active calls of the source: *.

How did Cc1ccc(O)c(C(CC(=O)NCc2cccnc2)c2ccccc2)c1 (stereo unspecified) do in these assays?
UPR CHOP act: 0; GRIN3A LBD mod: -1; aDG glyco up: 0; UPR XBP1 act: -2; CHOP inh: 1; MPTP inh: 2

Results for O=C1OCCN1C(=O)[C@H]1[C@H](c2ccc([N+](=O)[O-])cc2)C(c2ccc(F)cc2)=NN1c1ccccc1 ?
UPR CHOP act: 5; GRIN3A LBD mod: 3; aDG glyco up: 0; UPR XBP1 act: -1; MPTP inh: -1

How did Cc1[nH][nH]c(=O)c1N=Nc1ccccc1Cl do in these assays?
UPR CHOP act: 5; GRIN3A LBD mod: 1; aDG glyco up: 0; UPR XBP1 act: 4; CHOP inh: -1; MPTP inh: 3

How did COc1ccc(-c2cc(C(=O)Nc3ccc(OC)c(OC)c3)[nH]n2)c(C)c1 do in these assays?
aDG glyco up: 0; MPTP inh: 1

How did CCCCc1c(-c2ccc(OC)c(OC)c2)ncn1CCc1ccccc1OC do in these assays?
aDG glyco up: 14*; MPTP inh: 2; aDG glyco conf: 0

How did Cn1nccc1C(=O)Nc1cc(Cl)ccc1Cl do in these assays?
UPR CHOP act: 2; GRIN3A LBD mod: 0; aDG glyco up: 2.7*; UPR XBP1 act: 0; MPTP inh: 1; aDG glyco conf: -1

How did Cc1ccc(NC(=O)COC(=O)[C@H](C)NC(N)=O)c(C)c1 do in these assays?
UPR CHOP act: 3; GRIN3A LBD mod: 0; aDG glyco up: 0; UPR XBP1 act: 1; CHOP inh: 5; MPTP inh: -1

Results for CCOC(=O)N1CCN(C(=O)c2cc(COc3ccc4ncccc4c3)on2)CC1 ?
UPR CHOP act: 4; GRIN3A LBD mod: -2; aDG glyco up: 7.8*; UPR XBP1 act: -3; CHOP inh: 41; MPTP inh: 37; aDG glyco conf: 1

What do the screens show for `CCCCc1c(-c2ccccc2OC)ncn1Cc1cccc(-c2ccccc2)c1`?
aDG glyco up: 11*; MPTP inh: 31; aDG glyco conf: 1

What do the screens show for `C/C(=N\Nc1ccccc1)c1cccc(N)c1`?
UPR CHOP act: 9; GRIN3A LBD mod: -1; aDG glyco up: 0; UPR XBP1 act: 0; MPTP inh: 2

Results for OC1(c2ccc(OC(F)F)cc2)CSC(=Nc2cccnc2)N1C1CC1 (stereo unspecified) ?
UPR CHOP act: 0; GRIN3A LBD mod: -2; aDG glyco up: 6.9*; UPR XBP1 act: -1; CHOP inh: 36; MPTP inh: 21; aDG glyco conf: 0

Results for CCOC(=O)C1=CC[C@H]2c3c(c4ccccc4n3C)C(=O)C1N2C ?
UPR CHOP act: -1; GRIN3A LBD mod: 1; aDG glyco up: 1; UPR XBP1 act: 0; MPTP inh: -2

How did O=C(CC[C@H]1O[C@@H](n2cnc3c(NC(=O)c4ccccc4)ncnc32)[C@H](O)[C@@H]1O)NCc1ccc2c(c1)OCO2 do in these assays?
aDG glyco up: 0; MPTP inh: -1

How did COc1ccc(-n2c(=O)c3ccccc3n(Cc3ccccc3F)c2=O)cc1OC do in these assays?
UPR CHOP act: 16; GRIN3A LBD mod: 0; aDG glyco up: 1.8*; UPR XBP1 act: 0; CHOP inh: 20; MPTP inh: 0; aDG glyco conf: -1

How did COc1cc(O)c2c(c1)OC(c1ccc(O)cc1)CC2=O (stereo unspecified) do in these assays?
UPR CHOP act: 2; GRIN3A LBD mod: -2; aDG glyco up: 13*; UPR XBP1 act: -1; CHOP inh: 36; MPTP inh: 0; aDG glyco conf: 2

Results for Cc1onc(-c2ccccc2)c1CNS(=O)(=O)c1ccccc1[N+](=O)[O-] ?
UPR CHOP act: -2; GRIN3A LBD mod: 0; aDG glyco up: 2.6*; UPR XBP1 act: -1; CHOP inh: 5; MPTP inh: -2; aDG glyco conf: -1

How did CCN(CC)C(=O)NCc1c(C)cc(C)cc1C do in these assays?
UPR CHOP act: -1; GRIN3A LBD mod: -1; aDG glyco up: 47*; UPR XBP1 act: -3; CHOP inh: 21; MPTP inh: -1; aDG glyco conf: -1

What do the screens show for `Cc1[nH]nc(-c2ccc(OCc3cnn(-c4ccccc4)c3)cc2O)c1Oc1ccccc1F`?
UPR CHOP act: -2; GRIN3A LBD mod: 6; aDG glyco up: 2; UPR XBP1 act: -1; CHOP inh: -1; MPTP inh: 3

Assay outcomes: PubChem BioAssay, several laboratories
